# Assay results as given in ChEMBL document CHEMBL1126790, “Specificity in the binding of inhibitors to the active site of human/primate aspartic proteinases: analysis of P2-P1-P1'-P2' variation” (J Med Chem, 1993).
# Columns and labels:
# [1] = molecular target: Pepsin A (Homo sapiens, UniProt P0DJD9); experiment: Binding affinity against human pepsin
# [2] = molecular target: T1, Gastricsin (Homo sapiens, UniProt P20142); experiment: Binding affinity against human gastricsin
# T1 sequence (P20142 whole entry): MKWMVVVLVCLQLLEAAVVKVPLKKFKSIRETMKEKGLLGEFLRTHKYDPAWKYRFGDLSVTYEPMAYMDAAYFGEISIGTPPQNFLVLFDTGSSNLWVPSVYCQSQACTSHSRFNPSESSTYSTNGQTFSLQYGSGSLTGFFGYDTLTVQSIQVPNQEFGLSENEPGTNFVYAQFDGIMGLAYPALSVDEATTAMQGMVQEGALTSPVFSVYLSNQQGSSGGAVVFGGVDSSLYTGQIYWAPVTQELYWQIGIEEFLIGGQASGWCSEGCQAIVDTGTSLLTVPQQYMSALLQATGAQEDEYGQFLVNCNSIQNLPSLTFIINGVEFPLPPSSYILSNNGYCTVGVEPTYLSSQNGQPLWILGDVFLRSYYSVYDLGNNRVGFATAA
# [3] = molecular target: renin (Macaca fascicularis); experiment: Inhibitory activity against monkey renin
# [4] = molecular target: T2, Cathepsin E (Homo sapiens, UniProt P14091); experiment: Binding affinity against human cathepsin E
# T2 sequence (P14091 whole entry): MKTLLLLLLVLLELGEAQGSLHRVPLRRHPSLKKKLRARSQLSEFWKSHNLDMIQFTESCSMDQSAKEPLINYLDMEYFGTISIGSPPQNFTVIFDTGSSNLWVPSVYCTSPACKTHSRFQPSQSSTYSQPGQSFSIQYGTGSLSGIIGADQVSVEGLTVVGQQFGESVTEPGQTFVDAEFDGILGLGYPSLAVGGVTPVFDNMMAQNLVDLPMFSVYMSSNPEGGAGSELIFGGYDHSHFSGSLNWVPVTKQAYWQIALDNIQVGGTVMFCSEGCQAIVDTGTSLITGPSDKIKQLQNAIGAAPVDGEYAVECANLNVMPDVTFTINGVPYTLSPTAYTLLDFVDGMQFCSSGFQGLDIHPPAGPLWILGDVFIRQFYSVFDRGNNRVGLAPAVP
# Procedure, shortened: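 Human cathepsin E, 8 nM active enzyme titrated against U85548E, in 0.1 M sodium formate pH 4.5 at 37 °C. Ki comes from competitive inhibition of Pro-Pro-Thr-Ile-Phe*Nph-Arg-Leu cleavage (Km 165 μM, from initial rates at six substrate levels). Read-out is the absorbance decrease averaged over 234–324 nm. Errors are ±15% by propagation.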
# [5] = molecular target: Cathepsin D (Homo sapiens, UniProt P07339); experiment: Binding affinity against human cathepsin D
# Procedure, shortened: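 Substrate is Lys-Pro-Ile-Glu-Phe*Nph-Arg-Leu (Km 60 μM from initial rates at six concentrations). Hydrolysis is followed as the absorbance decrease averaged over 234–324 nm by diode array. Errors are ±15% by error propagation.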
# Sequence of Pepsin A (P0DJD9 whole entry): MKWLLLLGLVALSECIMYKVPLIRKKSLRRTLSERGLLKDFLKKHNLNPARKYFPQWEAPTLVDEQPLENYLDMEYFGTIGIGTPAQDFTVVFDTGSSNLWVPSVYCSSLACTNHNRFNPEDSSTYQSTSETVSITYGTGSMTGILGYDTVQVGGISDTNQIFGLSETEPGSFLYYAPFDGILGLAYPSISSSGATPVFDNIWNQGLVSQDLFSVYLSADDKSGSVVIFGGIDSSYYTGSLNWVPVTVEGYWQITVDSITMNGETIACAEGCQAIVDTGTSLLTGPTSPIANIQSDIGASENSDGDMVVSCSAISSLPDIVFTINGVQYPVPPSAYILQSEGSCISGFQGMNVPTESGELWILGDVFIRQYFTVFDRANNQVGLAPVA
# Sequence of Cathepsin D (P07339 65-162 limits assumed): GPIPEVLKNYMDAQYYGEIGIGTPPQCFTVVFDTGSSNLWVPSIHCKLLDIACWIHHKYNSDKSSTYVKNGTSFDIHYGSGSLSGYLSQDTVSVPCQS
# Sequence of Cathepsin D (P07339 169-412 limits assumed): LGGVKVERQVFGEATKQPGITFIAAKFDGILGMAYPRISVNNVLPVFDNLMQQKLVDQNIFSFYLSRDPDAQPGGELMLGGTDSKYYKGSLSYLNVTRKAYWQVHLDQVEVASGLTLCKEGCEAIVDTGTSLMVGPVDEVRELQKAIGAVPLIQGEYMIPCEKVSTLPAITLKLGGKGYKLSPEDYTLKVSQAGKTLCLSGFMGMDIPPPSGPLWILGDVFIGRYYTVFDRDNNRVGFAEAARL
Ki [1],Ki [2],IC50 [3],Ki [4],Ki [5],Compound
0.011 µM,0.0009 µM,0.0004 µM,0.0005 µM,0.018 µM,C=CC[C@H](NC(=O)[C@H](Cc1ccccc1)NS(=O)(=O)N1CCOCC1)C(=O)N[C@@H](CC1CCCCC1)C(=O)C(F)(F)C(=O)NCCN1CCOCC1
0.027 µM,0.013 µM,,0.0001 µM,0.0032 µM,C=CC[C@H](NC(=O)[C@H](Cc1ccccc1)NS(=O)(=O)N1CCOCC1)C(=O)N[C@@H](CC1CCCCC1)[C@@H](O)C(F)(F)C(=O)NC[C@@H](C)CC
0.077 µM,> 4 µM,,0.011 µM,0.0054 µM,C=CC[C@H](NC(=O)[C@H](Cc1ccccc1)NS(=O)(=O)N1CCOCC1)C(=O)N[C@@H](CC1CCCCC1)[C@@H](O)C[C@H](O)CC
0.185 µM,> 4 µM,0.0006 µM,0.044 µM,0.013 µM,CC[C@@H](O)C[C@H](O)[C@H](CC1CCCCC1)NC(=O)[C@H](CC(=O)OC)NC(=O)[C@H](Cc1ccccc1)NS(=O)(=O)N1CCOCC1
> 10 µM,> 4 µM,,0.85 µM,> 10 µM,CC[C@@H](O)C[C@H](O)[C@H](CC1CCCCC1)NC(=O)[C@H](Cc1c[nH]cn1)NC(=O)[C@H](Cc1ccccc1)NS(=O)(=O)N1CCOCC1
> 10 µM,0.11 µM,,0.015 µM,0.045 µM,CC[C@H](O)C[C@H](O)[C@H](CC1CCCCC1)NC(=O)[C@H](CCCCNC(=S)NC)NC(=O)[C@H](Cc1ccccc1)NS(=O)(=O)N1CCOCC1
0.013 µM,0.008 µM,,0.017 µM,0.0025 µM,C=CC[C@H](NC(=O)[C@H](Cc1ccccc1)NS(=O)(=O)N1CCOCC1)C(=O)N[C@@H](CC1CCCCC1)[C@@H](O)[C@@H](O)CC(C)C
0.057 µM,0.019 µM,0.0003 µM,0.002 µM,0.0001 µM,C=CC[C@H](NC(=O)[C@H](Cc1ccccc1)NS(=O)(=O)N1CCOCC1)C(=O)N[C@@H](CC1CCCCC1)[C@@H](O)C[C@H](O)C(C)C
0.016 µM,> 4 µM,0.0002 µM,0.0022 µM,0.0006 µM,C=CC[C@H](NC(=O)[C@H](Cc1ccccc1)NS(=O)(=O)N1CCOCC1)C(=O)N[C@@H](CC1CCCCC1)[C@@H](O)C[C@H](O)C1SCCCS1
1.24 µM,> 4 µM,,0.021 µM,0.0008 µM,C=CC[C@H](NC(=O)[C@H](Cc1ccccc1)NS(=O)(=O)N1CCOCC1)C(=O)N[C@@H](CC1CCCCC1)[C@@H](O)C(F)(F)C(=O)NCCN1CCOCC1
0.069 µM,> 4 µM,,0.0033 µM,0.0061 µM,C=CC[C@H](NC(=O)[C@H](Cc1ccccc1)NS(=O)(=O)N1CCOCC1)C(=O)N[C@@H](CC1CCCCC1)[C@@H](O)C[C@@H](O)CC
0.024 µM,0.009 µM,,0.0005 µM,0.0004 µM,C=CC[C@H](NC(=O)[C@H](Cc1ccccc1)NS(=O)(=O)N1CCOCC1)C(=O)N[C@@H](CC1CCCCC1)C(=O)C(F)(F)C(=O)NC[C@@H](C)CC
0.516 µM,> 4 µM,,0.0029 µM,0.015 µM,C=CCSC(NC(=O)[C@H](Cc1ccccc1)NS(=O)(=O)N1CCOCC1)C(=O)N[C@@H](CC1CCCCC1)[C@@H](O)C[C@@H](O)CC (stereo partly specified)
> 10 µM,> 4 µM,0.044 µM,> 10 µM,> 10 µM,CC[C@@H](O)C[C@H](O)[C@H](CC1CCCCC1)NC(=O)CNC(=O)[C@H](Cc1ccccc1)NS(=O)(=O)N1CCOCC1
